Results reported in ChEMBL document CHEMBL4680118, “Cerpegin-derived furo[3,4-c]pyridine-3,4(1H,5H)-diones enhance cellular response to interferons by de novo pyrimidine biosynthesis inhibition” (Eur J Med Chem, 2020).
Activity calls are given as the source filed them. The calls are words filed in the database; no cut-off is given here.

How the values were obtained:
Type in all cases: cell-based
[1] = biological target: T1, Dihydroorotate dehydrogenase (quinone), mitochondrial (Homo sapiens, UniProt Q02127); assay: Inhibition of DHODH in human HEK293 cells transfected with ISRE-luciferase reporter gene assessed as increase in 60 IU/ml IFN-alpha stimulated PKR mRNA expression at 80 uM measured after 16 hrs by RT-qPCR analysis relative to control
Outline: (§1)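 HEK-293 ISRE-Luc cells (DMEM, 10% FCS, 37°C, 5% CO2) were given increasing IFN-α doses together with DMSO or compound at 80 μM, then harvested at 16 h. RNA was extracted from 2×10^5 cells with DNase treatment. Transcripts were run by qPCR for 35 cycles and normalized to RPL13A and to unstimulated controls by 2^-ΔΔCT. Values are fold change versus DMSO; three independent experiments; two-way ANOVA with Bonferroni.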

[2] = biological target: T1, Dihydroorotate dehydrogenase (quinone), mitochondrial; assay: Inhibition of DHODH in human HEK293 cells transfected with ISRE-luciferase reporter gene assessed as increase in 30 IU/ml IFN-alpha stimulated PML mRNA expression at 80 uM measured after 16 hrs by RT-qPCR analysis relative to control
Outline: (§2)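 ISRE-Luc HEK cells co-treated with increasing IFN-α concentrations and DMSO or compound (80 µM) for 16 h. Total RNA extracted from 2×10^5 cells with DNase step; qPCR 35 cycles. CT values normalized to RPL13A and unstimulated controls (2^-ΔΔCT), expressed as fold change versus DMSO alone. Three independent experiments; two-way ANOVA with Bonferroni.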

[3] = biological target: T1, Dihydroorotate dehydrogenase (quinone), mitochondrial; assay: Inhibition of DHODH in human HEK-293 cells transfected with ISRE-luciferase reporter gene assessed as increase in IFN-alpha mediated cellular response at 6 to 178 uM after 24 hrs by luciferase reporter gene assay; conditions: HEK293, dose 6-178 µM
[4] = biological target: T1, Dihydroorotate dehydrogenase (quinone), mitochondrial; assay: Inhibition of DHODH in human HEK293 cells transfected with ISRE-luciferase reporter gene assessed as increase in 60 IU/ml IFN-alpha stimulated IFIT5 mRNA expression at 80 uM measured after 16 hrs by RT-qPCR analysis relative to control; outline: as §1
[5] = biological target: T1, Dihydroorotate dehydrogenase (quinone), mitochondrial; assay: Inhibition of DHODH in human HEK293 cells transfected with ISRE-luciferase reporter gene assessed as increase in 250 IU/ml IFN-alpha stimulated MX2 mRNA expression at 80 uM measured after 16 hrs by RT-qPCR analysis relative to control; outline: as §2
[6] = biological target: T1, Dihydroorotate dehydrogenase (quinone), mitochondrial; assay: Inhibition of DHODH in human HEK293 cells transfected with ISRE-luciferase reporter gene assessed as increase in 60 IU/ml IFN-alpha stimulated PML mRNA expression at 80 uM measured after 16 hrs by RT-qPCR analysis relative to control; outline: as §1

T1 sequence (Q02127 whole entry): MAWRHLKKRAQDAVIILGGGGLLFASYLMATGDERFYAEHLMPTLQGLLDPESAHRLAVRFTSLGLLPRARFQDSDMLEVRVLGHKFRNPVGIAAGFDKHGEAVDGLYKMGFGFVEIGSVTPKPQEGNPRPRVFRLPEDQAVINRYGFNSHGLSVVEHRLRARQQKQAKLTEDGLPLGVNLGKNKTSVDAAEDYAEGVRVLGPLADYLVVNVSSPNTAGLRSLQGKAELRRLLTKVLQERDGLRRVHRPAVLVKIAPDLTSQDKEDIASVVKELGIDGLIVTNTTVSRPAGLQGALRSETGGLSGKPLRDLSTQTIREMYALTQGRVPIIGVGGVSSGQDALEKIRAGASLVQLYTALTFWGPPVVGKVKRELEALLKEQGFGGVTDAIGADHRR

`O=C1OC2(CCCCC2)c2ccn(C3CC3)c(=O)c21` was tested, and the fold change (FC) [1] was 3, the fold change (FC) [2] was 3 and the Activity [3] was “Active”. It also gave a fold change (FC) [4] of 3, a fold change (FC) [5] of 28 and a fold change (FC) [6] of 4.
